In ChEMBL document CHEMBL1125450, “Synthesis and in vitro characterization of novel amino terminally modified oxotremorine derivatives for brain muscarinic receptors” (J Med Chem, 1992) one finds Ki and Response data, which are given here for 13 compounds.

The target of experiment [1] is T1, Muscarinic acetylcholine receptor M1 (Rattus norvegicus, UniProt P08482).
T1 sequence (P08482 whole entry): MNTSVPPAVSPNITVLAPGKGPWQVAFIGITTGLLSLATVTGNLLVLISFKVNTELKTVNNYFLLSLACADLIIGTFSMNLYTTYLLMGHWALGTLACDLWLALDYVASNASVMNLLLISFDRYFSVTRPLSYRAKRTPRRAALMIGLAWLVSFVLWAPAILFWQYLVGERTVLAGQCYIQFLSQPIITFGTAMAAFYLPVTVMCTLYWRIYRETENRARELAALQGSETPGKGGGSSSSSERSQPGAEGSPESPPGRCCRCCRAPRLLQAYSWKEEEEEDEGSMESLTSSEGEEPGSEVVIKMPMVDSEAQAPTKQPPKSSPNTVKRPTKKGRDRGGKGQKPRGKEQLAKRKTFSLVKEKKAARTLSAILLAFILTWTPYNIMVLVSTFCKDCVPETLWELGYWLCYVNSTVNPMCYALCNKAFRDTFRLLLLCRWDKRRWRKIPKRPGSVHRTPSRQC
Briefly: Compound was evaluated for its binding affinity towards Muscarinic acetylcholine receptor M1 in rat cortex. The gist of the method:
(§1)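 Rat fronto-parietal cortex homogenised 1:200 w/v in 50 mM Na-K phosphate, pH 7.4; 0.5 mg tissue competed against [3H]pirenzepine (6 nM) for 1 h at 25 °C, filtered on polyethylenimine-treated GF/B. Nonspecific binding with 10 µM atropine. IC50 converted to Ki by Cheng-Prusoff.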

Experiment [2] deals with T2, Muscarinic acetylcholine receptor M2 (Rattus norvegicus, UniProt P10980).
T2 sequence (P10980 whole entry): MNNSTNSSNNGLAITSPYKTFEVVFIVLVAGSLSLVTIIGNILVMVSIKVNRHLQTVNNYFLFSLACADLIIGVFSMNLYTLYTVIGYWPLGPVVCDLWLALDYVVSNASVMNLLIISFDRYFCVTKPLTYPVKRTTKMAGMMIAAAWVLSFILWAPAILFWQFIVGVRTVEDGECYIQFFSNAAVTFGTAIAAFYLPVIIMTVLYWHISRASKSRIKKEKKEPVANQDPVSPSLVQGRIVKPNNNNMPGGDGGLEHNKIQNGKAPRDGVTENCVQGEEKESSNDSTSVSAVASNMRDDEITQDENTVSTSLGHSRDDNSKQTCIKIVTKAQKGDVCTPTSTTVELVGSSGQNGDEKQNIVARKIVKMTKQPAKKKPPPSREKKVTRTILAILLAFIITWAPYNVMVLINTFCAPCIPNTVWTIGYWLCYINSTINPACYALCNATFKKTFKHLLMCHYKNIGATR
Briefly: Compound was evaluated for its binding affinity towards Muscarinic acetylcholine receptor M2 in rat brainstem. Format: tissue-based, Brain. A digest of the protocol: (§2)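 Rat pons-medulla homogenised 1:200 w/v in 50 mM sodium phosphate, pH 7.4; 0.5 mg tissue with 0.2 nM [3H]QNB and varying unlabeled ligand, 75 min at 25 °C. IC50 corrected to Ki by Cheng-Prusoff.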

Experiment [3] has as its target T1, Muscarinic acetylcholine receptor M1. Briefly: Compound was evaluated for its binding affinity towards M1 receptor in rat cortex.
The target in experiment [4] is T2, Muscarinic acetylcholine receptor M2. Briefly: Compound was evaluated for its binding affinity towards M2 receptor in rat brainstem. It is filed as tissue-based, Brain.
The target in experiment [5] is T1, Muscarinic acetylcholine receptor M1. Briefly: Compound was evaluated for its binding affinity towards muscarinic acetylcholine receptor in rat cortex. The gist of the method: as §1
Experiment [6] has as its target T3, Muscarinic acetylcholine receptor M1 (Rattus norvegicus) (UniProt P08482).
T3 sequence (whole entry): T1 sequence (P08482 whole entry)
As to the kind of experiment: Intrinsic activity against Muscarinic acetylcholine receptor M1 in rat cortex (activity expressed as % response of that produced by carbachol). Format: functional. The gist of the method: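 Dissociated male Sprague-Dawley rat cortex, rejuvenated in oxygenated Krebs-Henseleit (final step with 10 mM Li+), labeled 60 min at 37 °C with [3H]inositol. Compound at 1 mM added for 60 min under 95% O2/5% CO2; [3H]inositol 1-phosphate isolated on Dowex. Response scaled to 1 mM carbachol PI hydrolysis (100%).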

Experiment [7] deals with T2, Muscarinic acetylcholine receptor M2. As to the kind of experiment: Compound was evaluated for its binding affinity towards muscarinic acetylcholine receptor M2 in rat brainstem. Format: tissue-based, Brain. A digest of the protocol:
as §2

Experiment [8] has as its target T4, Muscarinic acetylcholine receptor M2 (Rattus norvegicus) (UniProt P10980).
T4 sequence (whole entry): T2 sequence (P10980 whole entry)
As to the kind of experiment: Intrinsic activity against muscarinic acetylcholine receptor M2 in rat striatum (activity expressed as % response of that produced by carbachol). Format: functional, tissue-based. A digest of the protocol: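 Dissociated rat striatum prelabeled 45 min at 37 °C with [3H]adenine, then 30 min with 1.5 mM IBMX before 10 µM forskolin plus 100 µM compound for 10 min; stopped with TCA, [3H]cAMP by ion-exchange columns. Inhibition of cAMP scaled to that of 100 µM carbachol (100%).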

Regarding `CN(C)CC#CCN1CCCC1=O`, the inhibition constant (Ki) amounted to 15.9 µM in experiment [1] and 0.926 µM in experiment [2].
For the compound `O=C1CCCN1CC#CC[C@H]1CCCN1`, the results for the Ki in experiment [3] and in experiment [4] were 3.07 µM and 2.46 µM, respectively.
The like results for `O=C1CCCN1CC#CC[C@H]1CCCCN1` were, in that order, 3.03 µM and 0.636 µM.
The like results for `O=C1CCCN1CC#CC[C@@H]1CCCCN1` were, in that order, 27.6 µM and 15.8 µM.
In the same order, the values of `CN1CCCC[C@@H]1CC#CCN1CCCC1=O` are 1.2 µM and 3.66 µM.
Consider `O=C1CCCN1CC#CC[C@@H]1CCCN1`, for which the Ki was 40.5 µM in experiment [3] and 5.64 µM in experiment [4].
The like results for `CN1CCCC[C@H]1CC#CCN1CCCC1=O` were, in that order, 5.38 µM and 7.06 µM.
In the same order, the values of `CN1CCC[C@H]1CC#CCN1CCCC1=O` are 10.5 µM and 10.8 µM.
For `O=C1CCCN1CC#CCN1CCCC1` [OXOTREMORINE], the figures for the Ki in experiment [5] and in experiment [7] were 0.196 µM and 0.084 µM, respectively. In experiment [6], this compound yielded a Response of 13.7%.
For `CCN(C)CC#CCN1CCCC1=O`, the Ki was found to be 2.69 µM in experiment [5] and 0.813 µM in experiment [7]. In addition, the Response in experiment [6] is 2.75%; in experiment [8], 91.6%.
In the same order, the values of `O=C1CCCN1CC#CCN1CCC1` are 2.25 µM, 0.0274 µM, 46.2% and 105%.
On to `CN1CCC[C@@H]1CC#CCN1CCCC1=O`, for which the Ki was determined as 5.46 µM in experiment [3] and 5.86 µM in experiment [4].
As for `CNCC#CCN1CCCC1=O`, the Ki in experiment [5] was determined as 65.5 µM; in experiment [7] it was 38.1 µM. Besides, the Response in experiment [6] is 5.7%; in experiment [8] it was 36.3%.
